According to ChEMBL document CHEMBL1134532, “Reversible carnitine palmitoyltransferase inhibitors with broad chemical diversity as potential antidiabetic agents” (J Med Chem, 2001):

Experiments:
[1] = molecular target: T1, Carnitine O-palmitoyltransferase 1, muscle isoform (Rattus norvegicus, UniProt Q63704); test: Inhibitory activity against rat heart mitochondrial carnitine palmitoyltransferase 1b using [14C]palmitoyl-CoA as radioligand
T1 sequence (Q63704 whole entry): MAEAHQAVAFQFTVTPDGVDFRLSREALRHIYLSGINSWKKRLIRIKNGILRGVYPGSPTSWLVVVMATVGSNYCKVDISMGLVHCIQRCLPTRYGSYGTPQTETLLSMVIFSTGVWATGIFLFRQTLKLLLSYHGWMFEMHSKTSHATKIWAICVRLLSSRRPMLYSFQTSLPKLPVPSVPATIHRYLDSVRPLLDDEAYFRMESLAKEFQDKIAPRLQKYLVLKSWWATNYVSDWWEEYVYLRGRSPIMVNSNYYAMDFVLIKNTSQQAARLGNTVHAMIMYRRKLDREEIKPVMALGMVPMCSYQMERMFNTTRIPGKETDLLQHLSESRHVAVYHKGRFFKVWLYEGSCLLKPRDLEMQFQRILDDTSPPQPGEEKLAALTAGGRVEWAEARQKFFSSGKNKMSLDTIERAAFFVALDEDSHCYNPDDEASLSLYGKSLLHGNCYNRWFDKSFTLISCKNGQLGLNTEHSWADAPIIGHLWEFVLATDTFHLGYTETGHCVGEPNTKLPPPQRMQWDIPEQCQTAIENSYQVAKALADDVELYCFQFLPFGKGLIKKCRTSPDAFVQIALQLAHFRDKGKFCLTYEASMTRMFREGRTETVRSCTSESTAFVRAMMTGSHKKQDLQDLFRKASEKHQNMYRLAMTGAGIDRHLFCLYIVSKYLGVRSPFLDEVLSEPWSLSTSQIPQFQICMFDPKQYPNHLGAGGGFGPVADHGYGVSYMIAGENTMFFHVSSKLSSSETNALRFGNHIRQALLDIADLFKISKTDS
In short: (§1)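 Performed on intact rat mitochondria: liver for L-CPT I, heart for M-CPT I. IC50 in µM calculated from the inhibition curve. Values are means of two determinations in triplicate, with variation between experiments under 8%.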

[2] = molecular target: T2, Carnitine O-palmitoyltransferase 1, liver isoform (Rattus norvegicus, UniProt P32198); test: Inhibition of rat liver mitochondrial carnitine palmitoyltransferase 1 using [14C]palmitoyl-CoA radioligand; in short: as §1
T2 sequence (P32198 whole entry): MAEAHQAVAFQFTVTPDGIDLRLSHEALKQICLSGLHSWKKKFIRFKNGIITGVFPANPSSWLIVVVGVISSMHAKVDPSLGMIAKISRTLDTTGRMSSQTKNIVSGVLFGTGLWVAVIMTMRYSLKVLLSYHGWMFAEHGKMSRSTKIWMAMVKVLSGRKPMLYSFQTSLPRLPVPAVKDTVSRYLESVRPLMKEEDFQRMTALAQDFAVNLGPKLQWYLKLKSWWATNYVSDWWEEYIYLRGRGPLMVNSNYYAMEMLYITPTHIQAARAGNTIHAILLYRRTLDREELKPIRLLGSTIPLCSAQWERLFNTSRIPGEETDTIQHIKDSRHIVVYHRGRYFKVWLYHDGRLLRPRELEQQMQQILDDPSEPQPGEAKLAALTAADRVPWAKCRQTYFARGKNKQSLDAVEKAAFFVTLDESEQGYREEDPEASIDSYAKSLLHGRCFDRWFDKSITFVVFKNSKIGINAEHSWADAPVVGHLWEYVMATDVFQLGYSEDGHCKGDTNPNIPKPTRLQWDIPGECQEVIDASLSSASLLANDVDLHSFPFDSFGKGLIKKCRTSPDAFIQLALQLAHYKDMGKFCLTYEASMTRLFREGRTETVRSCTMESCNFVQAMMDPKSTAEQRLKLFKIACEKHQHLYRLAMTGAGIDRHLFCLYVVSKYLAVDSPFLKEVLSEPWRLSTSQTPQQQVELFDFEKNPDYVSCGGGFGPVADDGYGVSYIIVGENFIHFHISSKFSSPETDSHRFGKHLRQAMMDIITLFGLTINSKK

IC50 [1] [µM] | IC50 [2] [µM] | Structure (SMILES)
> 10 | 6 | CCCCCCCCCCCCS(=O)(=O)N[C@@H](CC(=O)[O-])C[N+](C)(C)C
– | > 300 | CCCCCCCCCCCCCCOC(=O)OC(CC(=O)[O-])C[N+]12CCC(CC1)CC2 (centres undefined)
3.4 | 0.7 | CCCCCCCCCCCCS(=O)(=O)N[C@H](CC(=O)[O-])C[N+](C)(C)C
– | > 300 | CCCCCCCCCCCCCCOC(Cc1nn[n-]n1)C[N+](C)(C)C (centres undefined)
5.8 | 0.8 | CCCCCCCCCCCNS(=O)(=O)N[C@H](CC(=O)[O-])C[N+](C)(C)C
– | > 300 | CCCCCCCCCNC(=O)OC(C[n+]1ccccc1)CP(=O)(O)O (centres undefined)
– | > 300 | CCCCCCCCCNC(=O)OC(CC(=O)[O-])C[N+](C)(C)C (centres undefined)
2.3 | 1.6 | CCCCCCCCCCS(=O)(=O)NC(CC(=O)[O-])C[N+](C)(C)C (centres undefined)
– | > 300 | CCCCCCCCNC(CC(=O)[O-])C[N+](C)(C)C (centres undefined)
– | 47 | CCCCCCCCCCCCCCOC(CC(=O)[O-])C[N+](C)(C)C (centres undefined)
– | > 300 | CCCCCCCCCOC(=O)OC(CC(=O)O)C[N+](C)(C)C (centres undefined)
83.2 | 19.5 | CCCCCCCCCNC(=O)NC(CC(=O)[O-])C[N+](C)(C)C (centres undefined)
3.8 | 2.3 | CCCCCCCCCNS(=O)(=O)NC(CC(=O)[O-])C[N+](C)(C)C (centres undefined)
– | 122 | CCCCCCCCCNC(=S)NC(CC(=O)[O-])C[N+](C)(C)C (centres undefined)
> 10 | 6 | CCCCCCCCCCCNS(=O)(=O)N[C@@H](CC(=O)[O-])C[N+](C)(C)C
– | > 300 | CCCCCCCCOC(CC(=O)[O-])C[N+](C)(C)C (centres undefined)
– | > 300 | CCCCCCCCCNC(=O)OC(C[N+](C)(C)C)CP(=O)([O-])O (centres undefined)
– | > 300 | CCCCCCCCCCCCCCOC(=O)OC(C[N+]12CCC(CC1)CC2)CP(=O)([O-])O (centres undefined)
211 | 22.3 | CCCCCCCCOC(=O)NC(CC(=O)[O-])C[N+](C)(C)C (centres undefined)
– | > 300 | CCCCCCCCCNC(=O)OC(CC(=O)[O-])C[P+](C)(C)C (centres undefined)
– | 230 | CCCCCCCCCCCCCCNC(CC(=O)[O-])C[N+](C)(C)C (centres undefined)
